From article PMC4878416 (Diabetes, 2016)

How the values were obtained:
[1] = test system: p27KIP phosphorylation (S10); experiment: Western blot of p27KIP phosphorylation; type: cell-based, rat; conditions: INS-1E cells, 24 or 48 h, 10 μmol/L harmine or 0.5 μmol/L 5-IT
Procedure, shortened: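 Cells were treated after overnight attachment and lysed in RIPA buffer. Western blots were probed for p27KIP S10 phosphorylation, with actin as loading control.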

intact human islets = type: cell-based; conditions: intact islets of three donors, 1 μmol/L, 6 days
Procedure, shortened: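 Intact islets from three donors received DMSO or 1 μmol/L test compound for 6 days, and expression was averaged geometrically. Fold changes were regressed by five-dimensional least squares against published expression data from sorted α, β, acinar, large-duct, small-duct and uncharacterised islet cells to estimate cell-mass changes. Significance was assessed by randomising the assignment of sorted replicate samples to cell types.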

human β-cells = type: in vivo; conditions: 0.25 mg/kg/BW i.p. twice a week for 3 weeks, vs vehicle
Procedure, shortened: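 NSG mice (male, 8–10 weeks old) were grafted with 1,000 IEQ of human islets under the kidney capsule. From 1 week post-graft they received test compound (0.25 mg/kg i.p., 50% DMSO) or vehicle twice weekly for 3 weeks, followed by BrdU 100 mg/kg i.p. for 3 days and sacrifice at 6 h. Graft sections were co-stained for insulin or PDX-1 with BrdU, Ki67 or pHH3. 1,000–2,000 β-cells were counted per animal; n = 3–4; mean ± SEM; unpaired t test.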

[2] = test system: liver, adipose, muscle and kidney tissue; experiment: Proliferation; type: in vivo, mouse; conditions: 3-week treatment, 0.25 mg/kg/BW i.p.
Procedure, shortened: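 Male NSG mice (8–10 weeks old) carried human islet kidney-capsule grafts. From 1 week post-graft they received test compound i.p. at 0.25 mg/kg in 50% DMSO or vehicle, twice weekly for 3 weeks. BrdU was then given at 100 mg/kg i.p. for 3 days, and mice were killed 6 h after the last dose. BrdU+ nuclei were counted in liver and muscle (≥3,000 cells) and in visceral/subcutaneous adipose (1,000–2,000 cells).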

primary rat neurons = experiment: Proliferation of primary rat neurons in culture; type: cell-based
[3] = test system: human islet cells (all cell types); experiment: Proliferation of other cell types in the heterogeneous human islet cell culture; type: cell-based

Compound: Nc1ncnc2c1c(I)cn2[C@@H]1O[C@H](CO)[C@@H](O)[C@H]1O [5-IT, 5-iodotubercidin]
- p27KIP phosphorylation [1]: decrease
- increase in α-cell mass predicted by gene expression results (intact human islets; 95% CI 4.6–7.5): 6.1%
- β-cell mass increase that could account for gene expression changes (intact human islets; 95% CI 5.8–9.2): 7.5%
- increase in BrdU incorporation in β-cells of human islet grafts (human β-cells; P < 0.01): approximately fivefold
- increase in Ki67 staining of β-cells of human islet grafts (human β-cells; P < 0.05): approximately sixfold
- increase in PDX1/BrdU double-positive cells in human islet grafts (human β-cells; P < 0.05): approximately fourfold
- increase in PDX1/Ki67 double-positive cells in human islet grafts (human β-cells; P < 0.05): approximately sixfold
- increase in pHH3 immunostaining of β-cells of human islet grafts (human β-cells; P < 0.05): ~10 fold
- proliferation in liver, adipose, muscle and kidney tissue, treated vs control [2]: no significant differences
- effect on primary rat neurons in culture (primary rat neurons): no effect
- proliferation of all cell types in the heterogeneous culture system [3]: did not induce proliferation of all cell types
